From ChEMBL document CHEMBL4270517, “New 6- and 7-heterocyclyl-1H-indole derivatives as potent tubulin assembly and cancer cell growth inhibitors” (Eur J Med Chem, 2018)
The source made the active and inactive calls. The rule behind the calls is not given here.

Experiments:
[1] = target: Tubulin; test: Inhibition of tubulin polymerization (unknown origin) preincubated for 15 mins followed by GTP addition measured for 20 mins by spectrophotometric method; format: protein-complex assay, Homo sapiens
Procedure, shortened: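 Purified tubulin at 10 µM in 0.8 M monosodium glutamate pH 6.6 with 4% DMSO and varying compound; preincubated 15 min at 30 °C, chilled on ice, GTP to 0.4 mM added, turbidity at 350 nm followed 20 min at 30 °C. Extent of assembly measured; IC50 derived.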

[2] = target: T1, Tubulin (Homo sapiens) (UniProt P68371+Q9H4B7+P0DPH7+P68366+Q13509+Q71U36+P04350+Q3ZCM7+P07437+P68363+Q9BQE3+Q6PEY2+Q13885+Q9BVA1+Q9BUF5); test: Inhibition of [3H]colchicine binding to tubulin (unknown origin) at 5 uM after 10 mins relative to control; format: protein-complex assay
[3] = tested on: MCF7; test: Growth inhibition of human MCF7 cells after 96 hrs by trypan blue exclusion assay; format: functional, cell-based; conditions: MCF7, 96 h
[4] = tested on: OVCAR-8; test: Growth inhibition of human OVCAR8 cells after 96 hrs by trypan blue exclusion assay; format: functional, cell-based; conditions: OVCAR-8, 96 h
[5] = tested on: NCI/ADR-RES; test: Growth inhibition of human NCI/ADR-RES cells after 96 hrs by trypan blue exclusion assay; format: functional, cell-based
[6] = tested on: HepG2; test: Growth inhibition of human HepG2 cells after 48 hrs by MTT assay; format: functional, cell-based; conditions: HepG2, 48 h
[7] = target: T1, Tubulin (Homo sapiens); test: Inhibition of tubulin polymerization in human HeLa cells assessed as fragmented or multipolar spindles formation at 20 to 50 nM by DAPI staining based immunofluorescence analysis; format: cell-based
Procedure, shortened: (§1)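 HeLa cells on poly-L-lysine coverslips treated 24 h with 20–100 nM compound, fixed in methanol 6 min, immunostained for α-tubulin (FITC secondary), DNA counterstained with DAPI; spindle and microtubule morphology of mitotic cells examined by epifluorescence microscopy with 100× oil objective.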

[8] = target: T1, Tubulin (Homo sapiens); test: Inhibition of tubulin polymerization in human HeLa cells assessed as microtubule asters formation at 100 nM by DAPI staining based immunofluorescence analysis; format: cell-based; procedure, shortened: as §1
[9] = target: T1, Tubulin (Homo sapiens); test: Inhibition of tubulin polymerization in human HeLa cells assessed as formation of sparse tubulin foci at >= 50 nM by DAPI staining based immunofluorescence analysis; format: cell-based; procedure, shortened: as §1
[10] = target: T1, Tubulin (Homo sapiens); test: Inhibition of tubulin polymerization in human HeLa cells assessed as fragmented or multipolar spindles formation at 20 nM by DAPI staining based immunofluorescence analysis; format: cell-based; procedure, shortened: as §1
[11] = tested on: HeLa; test: Induction of cell death in human HeLa cells at 20 nM after 24 hrs by annexin V-FITC staining based flow cytometry

| IC50 [1] | inhibition [2] | Structure (SMILES) | further results |
| --- | --- | --- | --- |
| 1.3 µM | 76% | COc1cc(Sc2c[nH]c3ccc(-c4cccs4)cc23)cc(OC)c1OC |  |
| 1.8 µM | 63% | COc1cc(Sc2c[nH]c3ccc(-c4ccoc4)cc23)cc(OC)c1OC |  |
| 1.3 µM | 77% | COc1cc(Sc2c[nH]c3c(-c4ccsc4)cccc23)cc(OC)c1OC |  |
|  |  | COc1ccc(/C=C\c2cc(OC)c(OC)c(OC)c2)cc1O [COMBRETASTATIN A4] | IC50 [3]: 0.005 to 0.013 µM; IC50 [4]: 0.004 µM; IC50 [5]: 0.0035 µM |
|  | 70% | COc1cc(C(=O)c2c[nH]c3c(-c4ccco4)cccc23)cc(OC)c1OC |  |
| 0.59 µM | 97% | COc1cc(Sc2c[nH]c3cc(-c4ccco4)ccc23)cc(OC)c1OC |  |
| 2.3 µM | 90% | COc1cc(Sc2c[nH]c3cc(-c4ccoc4)ccc23)cc(OC)c1OC |  |
| 2.6 µM | 48% | COc1cc(C(=O)c2c[nH]c3c(-c4cccs4)cccc23)cc(OC)c1OC |  |
| 1.3 µM | 86% | COc1cc(Sc2c[nH]c3c(-c4ccoc4)cccc23)cc(OC)c1OC |  |
|  |  | CC(=O)O[C@H]1C(=O)[C@@]2(C)[C@H]([C@H](OC(=O)c3ccccc3)[C@]3(O)C[C@H](OC(=O)[C@H](O)[C@@H](NC(=O)c4ccccc4)c4ccccc4)C(C)=C1C3(C)C)[C@]1(OC(C)=O)CO[C@@H]1C[C@@H]2O [PACLITAXEL] | IC50 [3]: 0.0055 µM; IC50 [6]: 2.66 µM; IC50 [4]: 0.004 µM; IC50 [5]: 3.1 µM |
| 0.47 µM | 95% | COc1cc(Sc2c[nH]c3cc(-c4cccs4)ccc23)cc(OC)c1OC |  |
| 0.38 µM | 96% | COc1cc(C(=O)c2c[nH]c3cc(-c4cccs4)ccc23)cc(OC)c1OC |  |
| 1.7 µM | 72% | COc1cc(Sc2c[nH]c3ccc(-c4ccsc4)cc23)cc(OC)c1OC |  |
| 0.87 µM | 81% | COc1cc(Sc2c[nH]c3ccc(-c4ccco4)cc23)cc(OC)c1OC |  |
| 0.61 µM | 96% | COc1cc(C(=O)c2c[nH]c3cc(-c4ccoc4)ccc23)cc(OC)c1OC |  |
| 6.2 µM |  | COc1cc(C(=O)c2c[nH]c3c(-c4ccsc4)cccc23)cc(OC)c1OC |  |
| 0.6 µM | 94% | COc1cc(C(=O)c2c[nH]c3cc(-c4ccsc4)ccc23)cc(OC)c1OC |  |
| 0.57 µM | 89% | COc1cc(Sc2c[nH]c3c(-c4cccs4)cccc23)cc(OC)c1OC | inhibition [7]: Active; inhibition [8]: Active |
| 0.76 µM | 96% | COc1cc(C(=O)c2c[nH]c3cc(-c4ccco4)ccc23)cc(OC)c1OC |  |
| 3 µM | 29% | COc1cc(C(=O)c2c[nH]c3c(-c4ccoc4)cccc23)cc(OC)c1OC |  |
| 0.74 µM | 88% | COc1cc(Sc2c(-c3cccs3)[nH]c3ccccc23)cc(OC)c1OC |  |
| 0.58 µM | 97% | COc1cc(Sc2c[nH]c3cc(-c4ccsc4)ccc23)cc(OC)c1OC | inhibition [9]: Active; inhibition [10]: Active |
| 0.64 µM | 95% | COc1cc(Sc2c[nH]c3c(-c4ccco4)cccc23)cc(OC)c1OC |  |
|  |  | CC[C@]1(O)C[C@@H]2CN(CCc3c([nH]c4ccccc34)[C@@](C(=O)OC)(c3cc4c(cc3OC)N(C)[C@H]3[C@@](O)(C(=O)OC)[C@H](OC(C)=O)[C@]5(CC)C=CCN6CC[C@]43[C@@H]65)C2)C1 | Activity [11]: Active |
